Here are results for 13 compounds from ChEMBL document CHEMBL5356931, “Medicinal chemistry approaches to target the MNK-eIF4E axis in cancer” (RSC Med Chem, 2023).

Series [1] concerns the target Proto-oncogene tyrosine-protein kinase receptor Ret (Homo sapiens, UniProt P07949). Briefly: Inhibition of RET (unknown origin).
Series [2] has as its target T1, Receptor-type tyrosine-protein kinase FLT3 (Homo sapiens, UniProt P36888).
T1 sequence (P36888 whole entry): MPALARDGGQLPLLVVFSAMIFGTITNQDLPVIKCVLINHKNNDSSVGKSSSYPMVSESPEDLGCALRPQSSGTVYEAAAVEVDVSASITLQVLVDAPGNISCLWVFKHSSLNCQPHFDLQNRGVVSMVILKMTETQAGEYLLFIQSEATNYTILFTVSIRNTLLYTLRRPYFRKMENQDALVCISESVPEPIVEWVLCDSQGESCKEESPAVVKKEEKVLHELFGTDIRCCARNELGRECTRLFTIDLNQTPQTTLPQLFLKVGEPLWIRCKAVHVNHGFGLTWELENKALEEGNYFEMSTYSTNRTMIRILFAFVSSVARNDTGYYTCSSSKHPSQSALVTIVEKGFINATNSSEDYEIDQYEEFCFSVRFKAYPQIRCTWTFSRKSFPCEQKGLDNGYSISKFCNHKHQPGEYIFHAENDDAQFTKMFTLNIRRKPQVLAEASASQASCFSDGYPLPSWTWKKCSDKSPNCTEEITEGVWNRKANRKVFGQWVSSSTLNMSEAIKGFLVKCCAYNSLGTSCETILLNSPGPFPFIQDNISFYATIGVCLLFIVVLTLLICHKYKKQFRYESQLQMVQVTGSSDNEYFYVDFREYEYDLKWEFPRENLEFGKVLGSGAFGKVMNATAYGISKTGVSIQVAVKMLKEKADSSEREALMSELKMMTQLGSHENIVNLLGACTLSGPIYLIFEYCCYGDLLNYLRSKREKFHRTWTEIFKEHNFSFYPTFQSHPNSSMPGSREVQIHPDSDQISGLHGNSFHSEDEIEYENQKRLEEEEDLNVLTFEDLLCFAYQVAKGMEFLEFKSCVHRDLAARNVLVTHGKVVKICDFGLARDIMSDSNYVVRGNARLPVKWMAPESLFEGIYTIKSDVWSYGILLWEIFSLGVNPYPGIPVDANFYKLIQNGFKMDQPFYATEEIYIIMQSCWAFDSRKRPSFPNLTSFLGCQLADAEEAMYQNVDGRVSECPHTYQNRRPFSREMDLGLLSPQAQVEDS
Kind of series: Inhibition of FLT3 (unknown origin).

For series [3], the target named is Vascular endothelial growth factor receptor 2 (Homo sapiens, UniProt P35968). Kind of series: Inhibition of VEGFR2 (unknown origin).
Vascular endothelial growth factor receptor 2, sequence (P35968 whole entry): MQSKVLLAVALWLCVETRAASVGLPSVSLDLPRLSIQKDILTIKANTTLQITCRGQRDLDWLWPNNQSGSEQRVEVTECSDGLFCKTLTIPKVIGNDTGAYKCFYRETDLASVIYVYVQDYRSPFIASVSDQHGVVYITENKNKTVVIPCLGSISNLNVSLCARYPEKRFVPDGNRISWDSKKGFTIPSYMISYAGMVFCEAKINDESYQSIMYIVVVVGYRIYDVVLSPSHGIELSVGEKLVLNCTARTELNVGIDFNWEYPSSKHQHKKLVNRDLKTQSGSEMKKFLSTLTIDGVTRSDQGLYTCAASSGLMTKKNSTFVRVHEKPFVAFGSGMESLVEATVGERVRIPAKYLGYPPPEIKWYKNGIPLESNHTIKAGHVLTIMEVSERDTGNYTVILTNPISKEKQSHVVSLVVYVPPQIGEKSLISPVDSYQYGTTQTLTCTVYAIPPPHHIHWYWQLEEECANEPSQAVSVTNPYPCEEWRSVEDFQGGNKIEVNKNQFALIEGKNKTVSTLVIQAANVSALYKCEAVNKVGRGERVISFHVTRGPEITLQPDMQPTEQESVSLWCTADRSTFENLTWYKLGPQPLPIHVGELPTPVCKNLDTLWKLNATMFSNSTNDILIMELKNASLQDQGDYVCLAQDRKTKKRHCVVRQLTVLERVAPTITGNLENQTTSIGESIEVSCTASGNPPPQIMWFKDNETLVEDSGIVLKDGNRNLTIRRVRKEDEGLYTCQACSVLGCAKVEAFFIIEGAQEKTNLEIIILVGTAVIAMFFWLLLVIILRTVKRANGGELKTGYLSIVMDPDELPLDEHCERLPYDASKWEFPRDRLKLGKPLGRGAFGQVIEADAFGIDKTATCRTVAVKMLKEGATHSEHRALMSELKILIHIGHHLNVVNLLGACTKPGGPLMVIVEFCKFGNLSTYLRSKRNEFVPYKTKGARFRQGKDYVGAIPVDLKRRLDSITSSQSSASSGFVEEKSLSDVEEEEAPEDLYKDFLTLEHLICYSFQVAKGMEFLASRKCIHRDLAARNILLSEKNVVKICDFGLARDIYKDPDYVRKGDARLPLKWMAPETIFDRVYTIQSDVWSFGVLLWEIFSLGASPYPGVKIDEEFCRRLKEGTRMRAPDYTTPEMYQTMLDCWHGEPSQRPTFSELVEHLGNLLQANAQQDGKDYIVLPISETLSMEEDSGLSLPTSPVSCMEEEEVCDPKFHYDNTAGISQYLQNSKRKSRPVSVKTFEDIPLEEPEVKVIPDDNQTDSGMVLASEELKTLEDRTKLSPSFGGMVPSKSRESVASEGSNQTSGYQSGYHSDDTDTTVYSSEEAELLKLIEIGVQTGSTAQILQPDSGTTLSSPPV
A short description of series [4]: Half life in CD-1 mouse at 5 mg/kg, iv. It counts as ADME, organism-based, CD1. To be noted: in vivo.
Series [5] in a line: Drug exposure in mouse at 5 mg/kg,po. The format is ADME, organism-based. On the set-up: dose 5 mg/kg, route po. The settings on record: in vivo. In outline: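 Mice received a single oral dose of 5 mg kg⁻¹. Exposure was described by oral bioavailability F (%), Cmax (ng mL⁻¹) and AUC0−t (last) (ng h mL⁻¹).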
Series [6] addresses T2, Eukaryotic translation initiation factor 4E (Homo sapiens, UniProt P06730). Briefly: Inhibition of eIF4E phosphorylation in human HeLa cells. It counts as cell-based.
Series [7] addresses MAP kinase-interacting serine/threonine-protein kinase 1 (Homo sapiens) (UniProt Q9BUB5). Briefly: Inhibition of MNK1 (unknown origin) relative to control. The settings on record: concentration not given here.
Series [8] concerns the target T3, Tyrosine-protein kinase ABL1 (Homo sapiens, UniProt P00519). Briefly: Inhibition of ABL1 (unknown origin).
Series [9] in a line: Solubility of compound at pH 7.4. The format is physicochemical. To be noted: buffer.
The nature of series [10]: Solubility of the compound. The format is physicochemical.
In series [11] the test system is K562. Briefly: animal or person. The settings on record: Mus musculus, K562, read-out: TGI.
For series [12], the system named is K562. Kind of series: animal or person. The settings on record: Mus musculus, K562, read-out: TGI. This is another data set of the same source.
For series [13], the target named is T2, Eukaryotic translation initiation factor 4E. Kind of series: Binding affinity to eIF4E (unknown origin) assessed as dissociation constant.
The target in series [14] is MAP kinase-interacting serine/threonine-protein kinase 2 (Homo sapiens, UniProt Q9HBH9). Briefly: Inhibition of MNK2 (unknown origin).
MAP kinase-interacting serine/threonine-protein kinase 2, sequence (Q9HBH9 whole entry): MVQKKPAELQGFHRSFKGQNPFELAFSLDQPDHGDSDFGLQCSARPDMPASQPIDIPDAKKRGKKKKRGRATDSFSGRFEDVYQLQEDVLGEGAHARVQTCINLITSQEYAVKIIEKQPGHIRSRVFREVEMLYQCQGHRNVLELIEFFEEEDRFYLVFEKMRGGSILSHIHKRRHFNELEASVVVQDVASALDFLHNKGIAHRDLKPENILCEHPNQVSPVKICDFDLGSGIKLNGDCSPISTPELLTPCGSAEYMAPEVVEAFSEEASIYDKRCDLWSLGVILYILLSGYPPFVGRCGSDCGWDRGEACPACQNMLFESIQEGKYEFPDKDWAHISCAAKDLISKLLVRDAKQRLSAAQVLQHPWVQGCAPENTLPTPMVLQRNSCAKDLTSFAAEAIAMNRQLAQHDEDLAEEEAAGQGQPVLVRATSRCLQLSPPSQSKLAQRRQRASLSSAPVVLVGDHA
Series [15] concerns the target T3, Tyrosine-protein kinase ABL1. Briefly: Inhibition of ABL1 (unknown origin) relative to control. The settings on record: concentration not given here.

In brackets after ≈: the same amount, converted by molar mass.

T3 sequence (P00519 whole entry): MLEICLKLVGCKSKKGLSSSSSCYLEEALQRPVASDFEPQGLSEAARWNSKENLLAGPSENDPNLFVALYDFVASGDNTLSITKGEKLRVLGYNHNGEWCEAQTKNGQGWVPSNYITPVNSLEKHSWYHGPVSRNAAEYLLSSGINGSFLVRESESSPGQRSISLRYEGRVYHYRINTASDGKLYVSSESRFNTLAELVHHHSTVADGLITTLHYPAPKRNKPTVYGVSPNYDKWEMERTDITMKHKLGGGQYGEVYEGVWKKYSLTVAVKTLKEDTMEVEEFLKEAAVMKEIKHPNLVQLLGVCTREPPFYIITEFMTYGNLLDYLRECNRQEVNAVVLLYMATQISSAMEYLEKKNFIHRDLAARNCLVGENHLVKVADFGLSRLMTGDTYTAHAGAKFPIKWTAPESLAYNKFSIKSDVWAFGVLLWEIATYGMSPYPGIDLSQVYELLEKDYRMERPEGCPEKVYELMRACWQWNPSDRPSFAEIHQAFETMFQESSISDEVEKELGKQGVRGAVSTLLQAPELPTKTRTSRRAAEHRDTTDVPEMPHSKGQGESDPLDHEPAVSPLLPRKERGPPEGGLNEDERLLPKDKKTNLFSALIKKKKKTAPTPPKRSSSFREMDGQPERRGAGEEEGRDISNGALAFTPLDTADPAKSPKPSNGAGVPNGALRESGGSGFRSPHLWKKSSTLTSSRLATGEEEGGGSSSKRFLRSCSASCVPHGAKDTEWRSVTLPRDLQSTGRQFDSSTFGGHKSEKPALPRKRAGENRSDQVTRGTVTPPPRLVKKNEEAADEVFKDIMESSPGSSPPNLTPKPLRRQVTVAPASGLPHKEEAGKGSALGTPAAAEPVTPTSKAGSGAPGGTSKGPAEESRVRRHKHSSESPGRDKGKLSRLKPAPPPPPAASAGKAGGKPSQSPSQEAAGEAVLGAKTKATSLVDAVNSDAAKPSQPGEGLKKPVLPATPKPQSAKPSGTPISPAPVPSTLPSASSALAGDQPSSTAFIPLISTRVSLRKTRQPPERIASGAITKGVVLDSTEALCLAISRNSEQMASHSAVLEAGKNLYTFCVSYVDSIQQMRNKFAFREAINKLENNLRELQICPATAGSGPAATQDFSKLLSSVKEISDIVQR
T2 sequence (P06730 whole entry): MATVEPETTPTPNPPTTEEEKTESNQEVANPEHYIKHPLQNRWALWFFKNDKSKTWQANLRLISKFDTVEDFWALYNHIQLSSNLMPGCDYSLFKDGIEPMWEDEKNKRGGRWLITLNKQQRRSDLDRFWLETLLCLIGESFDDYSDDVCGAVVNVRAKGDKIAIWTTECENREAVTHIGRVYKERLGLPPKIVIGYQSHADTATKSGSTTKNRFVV
MAP kinase-interacting serine/threonine-protein kinase 1 (Homo sapiens), sequence (Q9BUB5 whole entry, looked up): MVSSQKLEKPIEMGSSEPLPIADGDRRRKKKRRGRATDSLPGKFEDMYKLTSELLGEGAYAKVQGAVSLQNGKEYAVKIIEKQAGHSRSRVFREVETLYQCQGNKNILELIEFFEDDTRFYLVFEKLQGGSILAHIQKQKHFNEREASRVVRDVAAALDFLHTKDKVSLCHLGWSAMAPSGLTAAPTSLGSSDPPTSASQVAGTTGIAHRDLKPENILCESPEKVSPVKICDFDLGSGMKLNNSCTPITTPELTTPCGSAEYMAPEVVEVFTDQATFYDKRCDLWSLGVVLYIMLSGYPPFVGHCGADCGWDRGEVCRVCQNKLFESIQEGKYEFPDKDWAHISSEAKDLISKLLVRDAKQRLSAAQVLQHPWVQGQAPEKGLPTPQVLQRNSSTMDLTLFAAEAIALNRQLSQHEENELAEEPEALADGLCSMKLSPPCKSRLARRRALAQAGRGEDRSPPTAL
Proto-oncogene tyrosine-protein kinase receptor Ret, sequence (P07949 whole entry): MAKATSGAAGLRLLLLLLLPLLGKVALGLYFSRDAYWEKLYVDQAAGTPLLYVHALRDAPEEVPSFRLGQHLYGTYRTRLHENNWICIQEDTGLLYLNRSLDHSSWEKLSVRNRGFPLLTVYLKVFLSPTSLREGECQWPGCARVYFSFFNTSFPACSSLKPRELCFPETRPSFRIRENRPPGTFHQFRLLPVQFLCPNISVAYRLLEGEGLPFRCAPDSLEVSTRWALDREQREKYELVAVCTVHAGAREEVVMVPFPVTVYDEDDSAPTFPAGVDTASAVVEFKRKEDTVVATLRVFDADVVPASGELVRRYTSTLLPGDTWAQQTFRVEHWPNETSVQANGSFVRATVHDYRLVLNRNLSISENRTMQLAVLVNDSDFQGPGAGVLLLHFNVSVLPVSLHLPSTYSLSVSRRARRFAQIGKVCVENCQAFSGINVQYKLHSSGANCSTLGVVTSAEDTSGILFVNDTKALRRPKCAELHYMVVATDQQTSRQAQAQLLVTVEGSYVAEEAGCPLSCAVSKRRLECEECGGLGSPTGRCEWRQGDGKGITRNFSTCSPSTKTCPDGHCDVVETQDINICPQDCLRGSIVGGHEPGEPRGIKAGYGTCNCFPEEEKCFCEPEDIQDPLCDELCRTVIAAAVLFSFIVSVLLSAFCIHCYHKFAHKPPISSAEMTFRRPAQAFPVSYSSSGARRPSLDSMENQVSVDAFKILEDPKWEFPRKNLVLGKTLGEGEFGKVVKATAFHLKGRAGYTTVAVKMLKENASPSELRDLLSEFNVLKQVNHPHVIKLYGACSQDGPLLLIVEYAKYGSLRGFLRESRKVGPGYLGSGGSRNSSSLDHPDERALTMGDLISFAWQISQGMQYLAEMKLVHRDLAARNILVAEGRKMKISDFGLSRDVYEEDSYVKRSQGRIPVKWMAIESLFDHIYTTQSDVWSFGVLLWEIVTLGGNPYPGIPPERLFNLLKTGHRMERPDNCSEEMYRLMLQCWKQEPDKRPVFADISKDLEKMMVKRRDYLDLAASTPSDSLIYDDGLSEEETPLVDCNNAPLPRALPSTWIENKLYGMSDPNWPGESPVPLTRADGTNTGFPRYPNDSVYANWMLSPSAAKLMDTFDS

One may read the IC50 as the concentration that inhibits the measured activity by half. Low values mean greater potency in that assay, high ones weaker potency in that assay. A word on the half-life: it is the time needed for the level to fall by half in the phase considered. A lower half-life goes with fast loss. On to `CCN1CCN(Cc2ccc(NC(=O)CNc3ccc(-c4ccc(NC(=O)C5CC5)nc4)cc3)cc2C(F)(F)F)CC1`, for which the IC50 in [1], in [2] and in series [3] was less than 24 nM in each case. For the same compound, the half-life in series [4] was 126 min. The AUC is the area under the concentration-time curve, a measure of exposure. What is called inhibition is the change of the read-out against control, counted positive when it falls. With `CC(C)Oc1cc(-c2cncc(-c3cnn(C4COC4)c3)c2)ccc1C(N)=O`, the AUC in [5] was 2080 ng·h/mL. 200 nM corresponded to half-maximal inhibition in [6] (IC50). Besides, in series [7], the inhibition is more than 90%.

For the compound `CCN1CCN(Cc2ccc(NC(=O)COc3ccc(-c4cccnc4)cc3)cc2C(F)(F)F)CC1`, the IC50 in [8] was more than 10 µM.

The solubility is how much of the substance goes into solution per volume. As for `CC(C)Oc1cc(-c2cccnc2)ccc1C(N)=O`, the solubility in series [9] came out at 45 µg/mL (≈ 176 µM).

For the compound `CN1CCN(C(=O)c2ccc(-c3cn4c(-c5ccc(O)cc5)cnc4cn3)cc2)CC1`, the solubility in [10] was determined as 144 µg/mL (≈ 348 µM). The same measure, in the same setting: next, `O=C(c1ccc(-c2cn3c(-c4ccc(O)cc4)cnc3cn2)cc1)N1CCOCC1`: 11.5 µg/mL (≈ 28.7 µM). Take `N#Cc1ccc(-c2cnc3ccc(-c4ccc(C(=O)N5CCOCC5)cc4)cn23)cc1` [TINODASERTIB]: in the series on K562 [11], the inhibition in vivo at 50 mg/kg amounted to 110%. Moreover, in the series on K562 [12], the inhibition in vivo at 25 mg/kg was determined as 107%. The term Kd denotes a measure of binding affinity in units of concentration. Take `NC(=O)c1ncn([C@@H]2O[C@H](CO)[C@@H](O)[C@H]2O)n1` [RIBAVIRIN]: the Kd in series [13] stood at 8.4 µM. In series [14], `CN1CCN(C(=O)c2ccc(-c3cn4c(-c5ccc(C(=O)NO)cc5)cnc4cn3)cc2)CC1` showed an IC50 of 30 nM. Consider `CN1CCN(Cc2ccc(NC(=O)CNc3ccc(-c4ccc(NC(=O)C5CC5)nc4)cc3F)cc2C(F)(F)F)CC1`, for which the inhibition in series [15] and in [7] was more than 90% throughout. The IC50 in [1] is less than 24 nM; in series [2], less than 24 nM; in [3] it was less than 24 nM; in [6], 280 nM. Compound `CN1CCN(C(=O)c2ccc(-c3ccc4ncc(-c5ccc(C#N)cc5)n4n3)cc2)CC1` displayed a 50% inhibitory concentration (IC50) in series [14] of 30 nM. Consider `CC(=O)N1CCN(C(=O)c2ccc(-c3cn4c(-c5ccc(O)cc5)cnc4cn3)cc2)CC1`, for which, in series [10], the solubility turned out to be 144 µg/mL (≈ 326 µM). With `CCN1CCN(Cc2ccc(NC(=O)CNc3ccc(-c4cccnc4)cc3)cc2C(F)(F)F)CC1`, the IC50 in series [8] is more than 10 µM.
